One assay concerns the target Histone deacetylase 1 (Homo sapiens, UniProt Q13547). The assay can be described thus: Inhibition of HDAC1 by fluorescent activity assay.
Another assay has as its system HCT-116. The assay can be described thus: Antiproliferative activity against human HCT116 cells by MTT assay. Format: functional, cell-based. Background: Tetrazolium dyes change colour on reduction, which living cells bring about.
Assay [1] in a line: Antitumor activity against mouse EAC cells transplanted in Swiss albino mouse assessed as tumor weight inhibition in ascetic fluid at 0.2 mmol/kg, ip administered qd for 7 days measured on 8th day. The assay is classed as functional. The settings on record: Ehrlich, 168 h, read-out: GI. The method in brief:
(§1)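 Ehrlich ascites carcinoma cells (9 days old) were taken from a donor mouse into sterile isotonic saline and adjusted to 10 × 10⁶ cells/mL. Mice received 0.1 mL per 10 g ip on day 0. Compound in PBS pH 7.2 (0.1 mL/10 g) was given ip on days 1–7 at 24-h intervals; controls received vehicle only. On day 8, after 6 h fasting, peritoneal cells were counted and ascitic fluid weight was taken from body weight before and after fluid removal.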

The nature of assay [2]: Antitumor activity against mouse EAC cells transplanted in Swiss albino mouse assessed as tumor cell inhibition in ascetic fluid at 0.2 mmol/kg, ip administered qd for 7 days measured on 8th day. Format: functional. The settings on record: Ehrlich, 168 h, read-out: GI. The method in brief: as §1
Assay [3] can be described thus: Antitumor activity against mouse EAC cells transplanted in Swiss albino mouse assessed as tumor weight inhibition in ascetic fluid at 1 mg/kg, ip administered qd for 7 days measured on 8th day. Format: functional. The settings on record: Ehrlich, 168 h, route intraperitoneal, read-out: GI. The method in brief: (§2)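 Swiss albino mice were inoculated ip on day 0 with 9-day-old Ehrlich ascites carcinoma cells from a donor mouse (10 × 10⁶ cells/mL in isotonic saline, 0.1 mL per 10 g). Mitomycin-C served as the standard at 1 mg/kg; controls received vehicle only. Mice were sacrificed on day 8 after 6 h without food and water. Peritoneal fluid cells were counted, and ascitic fluid weight came from body weight before and after draining the cavity.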

A short description of assay [4]: Antitumor activity against mouse EAC cells transplanted in Swiss albino mouse assessed as tumor cell inhibition in ascetic fluid at 1 mg/kg, ip administered qd for 7 days measured on 8th day. The settings on record: Ehrlich, 168 h, route intraperitoneal, read-out: GI. The assay is classed as functional. The method in brief: as §2

Histone deacetylase 1, sequence (Q13547 whole entry): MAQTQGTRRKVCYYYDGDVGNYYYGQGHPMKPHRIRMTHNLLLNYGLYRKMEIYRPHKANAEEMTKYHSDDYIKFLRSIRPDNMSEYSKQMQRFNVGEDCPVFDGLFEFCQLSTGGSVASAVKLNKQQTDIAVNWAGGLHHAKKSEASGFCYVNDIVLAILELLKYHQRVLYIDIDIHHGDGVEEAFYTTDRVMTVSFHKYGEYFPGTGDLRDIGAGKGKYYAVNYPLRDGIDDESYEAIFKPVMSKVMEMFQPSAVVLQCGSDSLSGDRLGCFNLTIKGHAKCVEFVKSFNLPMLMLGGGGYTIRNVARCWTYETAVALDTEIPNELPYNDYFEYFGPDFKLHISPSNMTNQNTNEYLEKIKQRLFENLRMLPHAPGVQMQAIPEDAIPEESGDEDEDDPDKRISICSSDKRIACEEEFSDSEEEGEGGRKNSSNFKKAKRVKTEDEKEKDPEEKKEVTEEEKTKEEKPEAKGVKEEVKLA

One may read the IC50 as the concentration that inhibits the measured activity by half. As to `O=C(NO)c1cnc(Nc2nnc(-c3ccc(F)cc3)o2)nc1`, the half-maximal inhibitory concentration (IC50) turned out to be 9 nM against Histone deacetylase 1 and 60 nM with HCT-116. The figures for the inhibition in vivo at 200 µmol/kg in assay [1] and in assay [2] were 24.1% and 16.4%, respectively.

Regarding `CN(C)c1ccc(-c2nnc(Nc3ncc(C(=O)NO)cn3)o2)cc1`, the IC50 at Histone deacetylase 1 amounted to 9 nM; in the assay with HCT-116, 200 nM. Moreover, the inhibition in vivo at 200 µmol/kg in assay [1] was 55.5%; in assay [2] it was 56.8%.

Take `O=C(NO)c1cnc(Nc2nnc(-c3ccccc3)s2)nc1`: the IC50 against Histone deacetylase 1 was 8 nM; in the assay on HCT-116, 80 nM. Besides, the inhibition in vivo at 200 µmol/kg in assay [1] turned out to be 14.2%; in assay [2], 29.5%.

With `O=C(NO)c1cnc(Nc2nnc(-c3ccc(Cl)cc3)s2)nc1`, the IC50 turned out to be 10 nM against Histone deacetylase 1 and 160 nM with HCT-116. The inhibition in vivo at 200 µmol/kg in assay [1] was 48.3%; in assay [2], 32%.

Consider `CN(C)c1ccc(-c2nnc(Nc3ncc(C(=O)NO)cn3)s2)cc1`, for which the half-inhibitory concentration (IC50) was 11 nM against Histone deacetylase 1 and 200 nM with HCT-116. For the same molecule, the inhibition in vivo at 200 µmol/kg in assay [1] was found to be 61.1%; in assay [2], 51.1%.

`CO[C@@]12[C@H](COC(N)=O)C3=C(C(=O)C(C)=C(N)C3=O)N1C[C@@H]1N[C@@H]12` [MITOMYCIN]: the inhibition in vivo at 1 mg/kg in assay [3] and in assay [4] was 100% in each case.

The record behind these values is ChEMBL document CHEMBL1833854, “2,5-Disubstituted-1,3,4-oxadiazoles/thiadiazole as surface recognition moiety: design and synthesis of novel hydroxamic acid based histone deacetylase inhibitors” (Bioorg Med Chem Lett, 2011).
